Reference: publication PMC5159310 (Bioorganic & medicinal chemistry letters, 2016)
Positions of bridges follow the written chain, without caps; N, C: chain ends. Non-standard residues stand in square brackets, D forms with d. Residues, ends and D or L forms follow the SMILES beside them. Nle = CCCC[C@H](N)C(=O)O

Experiments:
Metabolic stability = format: in vitro ADME; settings: rat, plasma
[1] = biological target: bradykinin receptors (BRs); test: Radioligand competition assay using [3H]BK in rat brain membranes; format: binding; settings: for BR, [3H]BK Log[IC50] / IC50 / BR, [3H]BK IC50: rat brain membranes, pH 6.8, [3H]BK; for BR, [3H]BK Log[IC50]: logarithmic value (negative); for IC50: read-out: BR, [3H]BK IC50
Method in brief: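 Competitive binding against [3H]BK in rat brain membranes at pH 6.8. Non-specific binding was defined with 10 μM kallidin. Data came from at least two independent experiments run in duplicate. IC50 was derived by nonlinear least-squares regression and also reported as a logarithmic value.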

Molecule	half-life (Metabolic stability)	BR, [3H]BK Log[IC50] [1]	IC50 [1]	BR, [3H]BK IC50 [1]	other results
CC[C@H](C)[C@@H]1NC(=O)[C@H](CCCNC(=N)N)NC(=O)[C@H](CC(C)C)NC(=O)[C@H](Cc2ccccc2)NC(=O)CC[C@@H](C(=O)N[C@@H](CCCCN)C(=O)O)NC(=O)[C@H](CCCNC(=N)N)NC1=O [ligand 5, c^N,6[Phe-Leu-Arg-Ile-Arg-Glu]-Lys-OH] (FLRIREK-OH; lactam N-6 (inferred))	> 5 h	–	–	–	–
c^N,5[Leu-Arg-Ile-Arg-Glu]-Lys-OH (LRIREK-OH; lactam N-5; SMILES CC[C@H](C)[C@@H]1NC(=O)[C@H](CCCNC(=N)N)NC(=O)[C@H](CC(C)C)NC(=O)CC[C@@H](C(=O)N[C@@H](CCCCN)C(=O)O)NC(=O)[C@H](CCCNC(=N)N)NC1=O) [ligand 7]	–	−5.82+0.09	1510 nM	–	reduction of affinity at the BRs (fold) ([1]; compared with linear ligand 4): 22 fold
H-c^1,5(-cisCH=CH-)[Ala-Lys-Pro-Lys-Ala]-Lys-OH (AKPKA; not fully specified; cis-CH=CH- dicarba bridge 1,5; C-terminal Lys; printed: Ala-Lys-Pro-Lys-Ala) [ligand 2]	–	–	–	no competition	–
H-c^1,5(-CH2CH2-)[Ala-Lys-Pro-Lys-Ala]-Lys-OH (AKPKA; not fully specified; -CH2CH2- dicarba bridge 1,5; C-terminal Lys; printed: Ala-Lys-Pro-Lys-Ala) [ligand 3]	–	–	–	no competition	–
c^N,6[Lys-Leu-Arg-Ile-Arg-Glu]-Lys-OH (KLRIREK-OH; lactam N-6; SMILES CC[C@H](C)[C@@H]1NC(=O)[C@H](CCCNC(=N)N)NC(=O)[C@H](CC(C)C)NC(=O)[C@H](CCCCN)NC(=O)CC[C@@H](C(=O)N[C@@H](CCCCN)C(=O)O)NC(=O)[C@H](CCCNC(=N)N)NC1=O) [ligand 6]	–	−6.52+0.15	302 nM	–	–
CCCC[C@H](NC(=O)[C@H](CCCCN)NC(=O)[C@@H]1CCCN1C(=O)[C@H](CCCCN)NC(=O)[C@@H](N)CCCC)C(=O)N[C@@H](CCCCN)C(=O)O [ligand 1, H-Nle-Lys-Pro-Lys-Nle-Lys-OH] (H-[Nle]KPK[Nle]K-OH)	< 1 h	–	–	–	–
